Consider 22 compounds from ChEMBL document CHEMBL1649207, “Role of porins in the susceptibility of Mycobacterium smegmatis and Mycobacterium chelonae to aldehyde-based disinfectants and drugs” (2009).

In brackets after ≈: the same amount, converted by molar mass. Activity calls are given as the source filed them. The calls are words filed in the database; no cut-off is given here.

Assay [1] deals with Mycobacteroides chelonae. As to the kind of experiment: Antimicrobial activity against Mycobacterium chelonae ATCC 35752 by resazurine microtiter assay. Type of assay: functional. In a few lines: (§1)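 Colorimetric resazurin microtiter MIC assay in 7H9-oleic acid-albumin-dextrose-catalase broth at 30°C, with well-dispersed bacteria. Growth was also checked by visual scanning to confirm the readings. At least three repeats on independent culture batches.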
For orientation: Resazurin is reduced to fluorescent resorufin, in cell work by metabolically active cells.

For assay [2], the system named is Mycobacteroides chelonae. The assay can be described thus: Antimicrobial activity against Mycobacterium chelonae ATCC 35752 harboring pZS01 carrying mspA gene by resazurine microtiter assay. The format is functional.
In assay [3] the test system is Mycobacteroides chelonae. The assay can be described thus: Antimicrobial activity against Mycobacterium chelonae 9917 by resazurine microtiter assay. The format is functional. The gist of the method: as §1
Assay [4] deals with Mycobacteroides chelonae. As to the kind of experiment: Antimicrobial activity against Mycobacterium chelonae 9917 harboring pZS01 carrying mspA gene by resazurine microtiter assay. The format is functional.
Assay [5] deals with Mycolicibacterium smegmatis. As to the kind of experiment: Antimicrobial activity against Mycobacterium smegmatis str. MC2 155 deficient in production of polar phosphatidylinositol mannoside. The format is functional, organism-based.
Assay [6] deals with Mycolicibacterium smegmatis. The assay can be described thus: Antimicrobial activity against Mycobacterium smegmatis str. MC2 155 deficient in production of lipomannan and lipoarabinomannan. Type of assay: functional, organism-based.
The subject of assay [7] is Mycolicibacterium smegmatis. As to the kind of experiment: Antimicrobial activity against Lsr2-deficient Mycobacterium smegmatis str. MC2 155. The format is functional, organism-based.
Assay [8] relates to Mycolicibacterium smegmatis. As to the kind of experiment: Antimicrobial activity against Mycobacterium smegmatis str. MC2 155 deficient in mycothiol biosynthesis. The format is functional, organism-based.
The subject of assay [9] is Mycolicibacterium smegmatis. The assay can be described thus: Antimicrobial activity against Mycobacterium smegmatis str. MC2 155 deficient in glycopeptidolipid biosynthesis. The format is functional, organism-based.
The test system of assay [10] is Mycolicibacterium smegmatis. The assay can be described thus: Antimicrobial activity against Mycobacterium smegmatis str. MC2 155 deficient in production of lipomannan and produces truncated lipoarabinomannan. Type of assay: functional, organism-based.
In assay [11] the test system is Mycolicibacterium smegmatis. The assay can be described thus: Antimicrobial activity against Mycobacterium smegmatis str. MC2 155 harboring embA mutant gene. Type of assay: functional, organism-based.
In assay [12] the test system is Mycolicibacterium smegmatis. As to the kind of experiment: Antimicrobial activity against Mycobacterium smegmatis str. MC2 155 harboring embB mutant gene. Type of assay: functional, organism-based.
Assay [13] deals with Mycolicibacterium smegmatis. The assay can be described thus: Antimicrobial activity against MspA-deficient Mycobacterium smegmatis str. MC2 155. The format is functional, organism-based.
In assay [14] the test system is Mycolicibacterium smegmatis. The assay can be described thus: Antimicrobial activity against MspA- and MspC-deficient Mycobacterium smegmatis str. MC2 155. The format is functional, organism-based.
[15] abbreviates: Mycobacteroides chelonae, 9917, Urine.

The MIC is the lowest concentration that inhibits growth of the organism. With `CC[C@H]1OC(=O)[C@H](C)[C@@H](O[C@H]2C[C@@](C)(OC)[C@@H](O)[C@H](C)O2)[C@H](C)[C@@H](O[C@@H]2O[C@H](C)C[C@H](N(C)C)[C@H]2O)[C@](C)(OC)C[C@@H](C)C(=O)[C@H](C)[C@@H](O)[C@]1(C)O` [CLARITHROMYCIN], the MIC against Mycobacteroides chelonae [1] is 25 µg/mL (≈ 33.4 µM); against Mycobacteroides chelonae [2] (ATCC 35752, Urine), 50 µg/mL (≈ 66.8 µM); in the assay with Mycobacteroides chelonae [3] it was over 250 µg/mL; in the assay on Mycobacteroides chelonae [4] (setting [15]) it was 25 µg/mL (≈ 33.4 µM).

Take `O=C(N[C@H](CO)[C@H](O)c1ccc([N+](=O)[O-])cc1)C(Cl)Cl` [CHLORAMPHENICOL]: the MIC with Mycobacteroides chelonae [1] is over 500 µg/mL; in the assay on Mycobacteroides chelonae [2] (ATCC 35752, Urine), 50 µg/mL (≈ 155 µM); in the assay on Mycobacteroides chelonae [3], over 500 µg/mL; with Mycobacteroides chelonae [4] (setting [15]) it was 50 µg/mL (≈ 155 µM).

Consider `CC[C@@H](CO)NCCN[C@@H](CC)CO` [ETHAMBUTOL], for which the MIC in the assay with Mycobacteroides chelonae [1] was over 500 µg/mL; against Mycobacteroides chelonae [2] (ATCC 35752, Urine), 25 µg/mL (≈ 122 µM); against Mycobacteroides chelonae [3], over 500 µg/mL; against Mycobacteroides chelonae [4] (setting [15]) it was 250 µg/mL (≈ 1220 µM).

For `NC[C@H]1O[C@H](O[C@H]2[C@H](O)[C@@H](O[C@H]3O[C@H](CO)[C@@H](O)[C@H](N)[C@H]3O)[C@H](N)C[C@@H]2N)[C@H](N)C[C@@H]1O` [TOBRAMYCIN], the MIC against Mycobacteroides chelonae [1] and against Mycobacteroides chelonae [3] was 25 µg/mL (≈ 53.5 µM) each time.

`CC[C@H]1OC(=O)[C@H](C)[C@@H](O[C@H]2C[C@@](C)(OC)[C@@H](O)[C@H](C)O2)[C@H](C)[C@@H](O[C@@H]2O[C@H](C)C[C@H](N(C)C)[C@H]2O)[C@](C)(O)C[C@@H](C)C(=O)[C@H](C)[C@@H](O)[C@]1(C)O` [ERYTHROMYCIN]: the MIC was 20 µg/mL (≈ 27.3 µM) against Mycobacteroides chelonae [1]; 0.25 µg/mL (≈ 0.341 µM) in the assay on Mycobacteroides chelonae [2] (ATCC 35752, Urine); 500 µg/mL (≈ 681 µM) in the assay with Mycobacteroides chelonae [3]; 1 µg/mL (≈ 1.36 µM) in the assay on Mycobacteroides chelonae [4] (setting [15]).

Take `CC(=O)NC[C@H]1CN(c2ccc(N3CCOCC3)c(F)c2)C(=O)O1` [LINEZOLID]: the MIC in the assay on Mycobacteroides chelonae [1] came out at 25 µg/mL (≈ 74.1 µM); in the assay with Mycobacteroides chelonae [2] (ATCC 35752, Urine), 5 µg/mL (≈ 14.8 µM); with Mycobacteroides chelonae [3] it was 100 µg/mL (≈ 296 µM); in the assay on Mycobacteroides chelonae [4] (setting [15]) it was 1 µg/mL (≈ 2.96 µM).

`CN[C@H](CC(C)C)C(=O)N[C@H]1C(=O)N[C@@H](CC(N)=O)C(=O)N[C@H]2C(=O)N[C@H]3C(=O)N[C@H](C(=O)N[C@H](C(=O)O)c4cc(O)cc(O)c4-c4cc3ccc4O)[C@H](O)c3ccc(c(Cl)c3)Oc3cc2cc(c3O[C@@H]2O[C@H](CO)[C@@H](O)[C@H](O)[C@H]2O[C@H]2C[C@](C)(N)[C@H](O)[C@H](C)O2)Oc2ccc(cc2Cl)[C@H]1O` [VANCOMYCIN]: the MIC was 5 µg/mL (≈ 3.45 µM) against Mycobacteroides chelonae [1]; 5 µg/mL (≈ 3.45 µM) with Mycobacteroides chelonae [2] (ATCC 35752, Urine); over 500 µg/mL in the assay with Mycobacteroides chelonae [3]; 25 µg/mL (≈ 17.3 µM) in the assay on Mycobacteroides chelonae [4] (setting [15]).

For the compound `CN[C@@H]1C[C@H](N)[C@@H](O)[C@H](O[C@H]2O[C@H](CO)[C@H](O)[C@@H]3O[C@@]4(O[C@@H]23)O[C@H]([C@H](N)CO)[C@H](O)[C@H](O)[C@H]4O)[C@H]1O` [HYGROMYCIN], the minimal inhibitory concentration (MIC) in the assay with Mycobacteroides chelonae [1] and in the assay on Mycobacteroides chelonae [3] was over 500 µg/mL each time.

For `NNC(=O)c1ccncc1` [ISONIAZID], the MIC against Mycobacteroides chelonae [1] and with Mycobacteroides chelonae [3] was over 400 µg/mL throughout.

On to `NC[C@H]1O[C@H](O[C@H]2[C@H](O)[C@@H](O[C@H]3O[C@H](CO)[C@@H](O)[C@H](N)[C@H]3O)[C@H](N)C[C@@H]2N)[C@H](O)[C@@H](O)[C@@H]1O` [KANAMYCIN], for which the MIC in the assay with Mycobacteroides chelonae [1] is 50 µg/mL (≈ 103 µM); in the assay on Mycobacteroides chelonae [3] it was 10 µg/mL (≈ 20.6 µM).

In the case of `CC1(C)S[C@@H]2[C@H](NC(=O)[C@H](N)c3ccccc3)C(=O)N2[C@H]1C(=O)O` [AMPICILLIN], the MIC against Mycobacteroides chelonae [1] and in the assay on Mycobacteroides chelonae [3] was over 500 µg/mL each time.

`O=Cc1ccccc1C=O`: the outcome in the assay on Mycobacteroides chelonae [2] (Urine) and in the assay with Mycobacteroides chelonae [4] (Urine) was Active.

With `O=C(O)c1cn(C2CC2)c2cc(N3CCNCC3)c(F)cc2c1=O` [CIPROFLOXACIN], the MIC turned out to be 1.5 µg/mL (≈ 4.53 µM) in the assay with Mycobacteroides chelonae [1]; 2.5 µg/mL (≈ 7.54 µM) against Mycobacteroides chelonae [2] (ATCC 35752, Urine); 5 µg/mL (≈ 15.1 µM) against Mycobacteroides chelonae [3]; 1 µg/mL (≈ 3.02 µM) in the assay on Mycobacteroides chelonae [4] (setting [15]).

For the compound `O=CCCCC=O`, the result (in the assay with Mycobacteroides chelonae [2] (Urine); in the assay with Mycobacteroides chelonae [4] (Urine); in assay [10]; in assay [11]; in assay [12]) was Active. The result in assay [5], in assay [6], in [7], in [8], in [9] and in assay [13] was inactive. The outcome in assay [14] was inactive.

`NC(=O)c1cnccn1` [PYRAZINAMIDE]: the MIC with Mycobacteroides chelonae [1] and with Mycobacteroides chelonae [3] was over 500 µg/mL in each case.

Consider GENTAMICIN, for which the minimum inhibitory concentration (MIC) stood at 7.5 µg/mL in the assay on Mycobacteroides chelonae [1], 7.5 µg/mL against Mycobacteroides chelonae [2] (Urine), 15 µg/mL against Mycobacteroides chelonae [3] and 20 µg/mL in the assay on Mycobacteroides chelonae [4] (Urine).

For the compound `CCn1cc(C(=O)O)c(=O)c2cc(F)c(N3CCNCC3)cc21` [NORFLOXACIN], the MIC against Mycobacteroides chelonae [1] and with Mycobacteroides chelonae [3] was 5 µg/mL (≈ 15.7 µM) throughout.

For `CCc1cc(C(N)=S)ccn1` [ETHIONAMIDE], the MIC is over 400 µg/mL in the assay with Mycobacteroides chelonae [1]; 50 µg/mL (≈ 301 µM) against Mycobacteroides chelonae [2] (ATCC 35752, Urine); over 400 µg/mL against Mycobacteroides chelonae [3]; 50 µg/mL (≈ 301 µM) with Mycobacteroides chelonae [4] (setting [15]).

As for `CC[C@H]1OC(=O)[C@H](C)[C@@H](O[C@H]2C[C@@](C)(OC)[C@@H](O)[C@H](C)O2)[C@H](C)[C@@H](O[C@@H]2O[C@H](C)C[C@H](N(C)C)[C@H]2O)[C@](C)(O)C[C@@H](C)CN(C)[C@H](C)[C@@H](O)[C@]1(C)O` [AZITHROMYCIN], the MIC came to 500 µg/mL (≈ 668 µM) against Mycobacteroides chelonae [1]; 500 µg/mL (≈ 668 µM) with Mycobacteroides chelonae [2] (ATCC 35752, Urine); 500 µg/mL (≈ 668 µM) against Mycobacteroides chelonae [3]; 500 µg/mL (≈ 668 µM) in the assay on Mycobacteroides chelonae [4] (setting [15]).

For `CN[C@@H]1[C@H](O[C@H]2[C@H](O[C@H]3[C@H](O)[C@@H](O)[C@H](N=C(N)N)[C@@H](O)[C@@H]3N=C(N)N)O[C@@H](C)[C@]2(O)C=O)O[C@@H](CO)[C@H](O)[C@H]1O` [STREPTOMYCIN], the MIC in the assay with Mycobacteroides chelonae [1] was 200 µg/mL (≈ 344 µM); in the assay with Mycobacteroides chelonae [2] (ATCC 35752, Urine) it was 250 µg/mL (≈ 430 µM); in the assay with Mycobacteroides chelonae [3], 10 µg/mL (≈ 17.2 µM); in the assay with Mycobacteroides chelonae [4] (setting [15]), 10 µg/mL (≈ 17.2 µM).

On to `CN(C)[C@@H]1C(O)=C(C(N)=O)C(=O)[C@@]2(O)C(O)=C3C(=O)c4c(O)cccc4[C@@](C)(O)[C@H]3C[C@@H]12` [TETRACYCLINE], for which the MIC was 50 µg/mL (≈ 113 µM) against Mycobacteroides chelonae [1]; 5 µg/mL (≈ 11.3 µM) with Mycobacteroides chelonae [2] (ATCC 35752, Urine); over 500 µg/mL with Mycobacteroides chelonae [3]; 25 µg/mL (≈ 56.3 µM) in the assay with Mycobacteroides chelonae [4] (setting [15]).

As to `CO[C@H]1/C=C/O[C@@]2(C)Oc3c(C)c(O)c4c(O)c(c(/C=N/N5CCN(C)CC5)c(O)c4c3C2=O)NC(=O)/C(C)=C\C=C\[C@H](C)[C@H](O)[C@@H](C)[C@@H](O)[C@@H](C)[C@H](OC(C)=O)[C@@H]1C` [RIFAMPIN], the MIC against Mycobacteroides chelonae [1] was 25 µg/mL (≈ 30.4 µM); with Mycobacteroides chelonae [2] (ATCC 35752, Urine), 5 µg/mL (≈ 6.08 µM); with Mycobacteroides chelonae [3], over 500 µg/mL; against Mycobacteroides chelonae [4] (setting [15]), 100 µg/mL (≈ 122 µM).
